In the library only some 1.8% were active in any assay of this set; here they are far more common.
NPY Y2 blocker = blocks the human neuropeptide Y Y2 receptor. NPY-Y2 expressing cells, antagonist mode. inhibition, % at 2.7 µM. 140,000 compounds, 0.99% hits. P49146
NPY-Y1 antag = NPY-Y1 (human) receptor antagonism | P25929 | HEK293-CNG Y1 cells, membrane potential fluorescence; NPY at EC95, then isoproterenol | inhibition, % at 3.6 µM | 200,000 compounds, 1% hits | AID 1040;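 active means inhibition above the campaign mean inhibition of all tested compounds plus 3 SD, cut at about 20% in these data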
Target sequence (P25929 whole entry, looked up): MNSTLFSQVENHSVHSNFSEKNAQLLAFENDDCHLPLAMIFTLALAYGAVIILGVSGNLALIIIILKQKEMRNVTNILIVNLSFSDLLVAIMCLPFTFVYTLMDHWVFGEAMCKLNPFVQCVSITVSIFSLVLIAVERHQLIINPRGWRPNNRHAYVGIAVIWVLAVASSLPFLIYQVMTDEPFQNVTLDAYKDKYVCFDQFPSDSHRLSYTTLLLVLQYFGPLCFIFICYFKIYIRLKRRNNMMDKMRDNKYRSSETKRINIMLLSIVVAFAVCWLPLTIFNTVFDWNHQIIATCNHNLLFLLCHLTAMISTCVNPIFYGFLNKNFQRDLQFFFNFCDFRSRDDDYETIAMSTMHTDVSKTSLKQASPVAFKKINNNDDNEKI
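material = HEK293 cells with Y1 receptor plus CNG channel | also added = NPY 25 nM then isoproterenol 1 µM plus Ro 20-1724 25 µM | schedule = dye 3 h, compound 60 min room temperature, stimulation 45 min | measured by = membrane potential fluorescence | benchmarks = high control isoproterenol alone, low control NPY with isoproterenol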
NPY2 pot ag = potentiates or activates human NPY-Y2 receptor; cells expressing NPY-Y2, potentiator/agonist read-out; 220,000 compounds, 0.45% hits; activation, % at 3.6 µM; AID 1359; in the data active means activation above about 27%;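 further: cells stimulated with NPY near EC25 plus isoproterenol at EC100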
NPY-Y1 PAM-ag = potentiates or activates human NPY-Y1 receptor. activation, % at 3.6 µM. NPY-Y1 expressing cells, potentiator/agonist activation. 220,000 compounds, 0.37% hits. P25929; in the data active means activation above about 33%, passing the limit was not always enough;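 further: cells stimulated with NPY at EC10 then isoproterenol at EC100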
NPY-Y1 ant conf = human NPY-Y1 antagonism, confirmation; HEK293-CNG NPY-Y1, membrane potential fluorescence, cAMP; NPY challenge against isoproterenol-raised cAMP; shares compounds with NPY-Y1 antag; inhibition, % at 3.6 µM; AID 1254; 1,200 compounds, 21% hits; in the data active means inhibition above about 20%
NPY-Y2 antag ct = antagonizes human NPY-Y2, counter-screen to NPY-Y1 antagonists. shares compounds with NPY-Y1 antag. HEK293 NPY-Y2 CNG membrane potential fluorescence, antagonism; cells given NPY, then isoproterenol. inhibition, % at 3.6 µM. 1,200 compounds, 28% hits. AID 1255
A number is an active result; n = inactive; x = not tested or not shown. Unless noted, no stated cut-off is given here; in the data, active means inhibition above about 17%; inactive means the rest.

SMILES | NPY Y2 blocker | NPY-Y1 antag | NPY2 pot ag | NPY-Y1 PAM-ag | NPY-Y1 ant conf | NPY-Y2 antag ct
c1ccc(COc2ccccc2CNC23CC4CC(CC(C4)C2)C3)cc1 | x | 158 | n | n | 110 | 70
Cc1cc(C)nc(N2CCCC(C(=O)Nc3ccc4nc(C)c(C)nc4c3)C2)n1 (configuration not stated) | n | n | n | n | x | x
CC(=O)Nc1ccc(NC(=O)CN(c2cc(Cl)ccc2Cl)S(C)(=O)=O)cc1 | x | n | n | n | x | x
Cc1cc(C)c(CN2CCN(Cc3ccc(C)o3)C(CCO)C2)c(-n2cccn2)c1 (configuration not stated) | x | 28.7 | n | n | n | n
O=c1cc(-c2c(F)c(F)c(F)c(F)c2F)oc2c(F)c(F)c(F)c(F)c12 | n | n | n | n | x | x
OCCC1CN(Cc2ccccn2)CCN1C1CCCC1 (configuration not stated) | x | n | n | n | x | x
CCOC(=O)c1c(CNCCN(CC)CC)n(C)c2cc(Br)c(OC)cc12 | n | 26.8 | n | n | n | n
CCn1ncc(Cl)c1C(=O)Nc1cc(Cl)ccc1Cl | n | n | n | n | x | x
C[C@@H]1CN(C(=O)c2nc3ccc(Cl)cn3c2CNCC[C@@H]2C[C@@H]3C=C[C@H]2C3)C[C@H](C)O1 | x | 24 | n | n | n | n
O=C(Nc1nnc(C2CC2)s1)C1Cc2ccccc2CN1S(=O)(=O)c1ccccc1F (configuration not stated) | n | n | n | n | x | x
CC(C)OC(=O)[C@H]1[C@H](c2ccc(Cl)cc2)[C@@](C#N)(C(N)=O)[C@@H]2C=CC(C(N)=O)=CN21 | n | n | n | n | x | x
Cc1ccc(-n2cccn2)c(CN2CCCC(C(=O)c3sccc3C)C2)c1 (configuration not stated) | x | 72 | n | n | 32 | 38
COc1ccc(-c2nnc(N3CCCCC3)c3ccccc23)cc1 | n | n | n | n | x | x
CCOC(=O)c1c(C)[nH]c(C(=O)OCC(=O)NC(C)(C)C)c1C | x | n | n | n | x | x
COc1ccc(N(C(=O)C2CCCCC2)S(=O)(=O)c2cccc3cccnc23)cc1 | x | 31.1 | n | n | 21.4 | n
CCOC(=O)c1ccccc1NC(=O)c1ccccc1SC | n | 24 | n | n | n | n
Cc1ccc(-n2cc(CNCCn3nc(C)cc3C)c(-c3ccc(F)cc3)n2)cc1 | x | 26 | n | n | 27 | n
COc1cccc(C(=O)NCCCn2ccnc2)c1 | x | n | n | n | x | x
CCCCN(c1ccc(C(=O)OC)cc1)S(=O)(=O)c1ccccc1 | x | 86 | n | n | n | n
CCc1ccc(-c2nc(CN3CCC(C(=O)NCCc4ccc(OC)c(OC)c4)CC3)c(C)o2)cc1 | n | 28.1 | n | n | n | n
Cc1cc(N2CCN(c3ccc(F)cc3)CC2)nc(-c2ccccc2)n1 | n | 20.7 | n | n | n | n
OCCC1CN(CC(c2ccccc2)c2ccccc2)CCN1C1CCCC1 (configuration not stated) | x | 23 | n | n | n | n
C=CCNC(=S)NNC(=O)c1cccn(Cc2cccc(Cl)c2)c1=O | n | n | n | n | x | x
CCN(CC)S(=O)(=O)c1cccc(NC(=O)c2ccc(C#N)cc2)c1 | x | 22 | n | n | n | n
COc1ccc2c(c1)C(=O)N(c1ccccc1C)C(=O)C2(C)C | x | n | n | n | x | x
SMILES | NPY Y2 blocker | NPY-Y1 antag | NPY2 pot ag | NPY-Y1 PAM-ag | NPY-Y1 ant conf | NPY-Y2 antag ct
CN1CCc2c(n(CC(O)CN(CCO)CCO)c3ccccc23)C1=O (configuration not stated) | x | n | n | n | x | x
CCCc1cc(-c2[nH]ncc2-c2ccc3c(c2)OCCCO3)c(O)cc1OC | n | n | n | n | x | x
COc1ccc2cc(Br)ccc2c1CC(=O)NC1CC(C)(C)NC(C)(C)C1 | n | n | n | n | x | x
CCOC(=O)c1c(C)n(-c2ccc(C)cc2)c2ccc(O)c(CN(C)C)c12 | x | 51 | n | n | 52 | 55
COc1ccc(C2=NOC(C(=O)NCc3ccc(F)cc3)C2)cc1OC (configuration not stated) | n | 33 | n | n | n | n
C#CCn1c(=NC(=O)c2ccc(S(=O)(=O)N3CCCc4ccccc43)cc2)sc2cc(S(N)(=O)=O)ccc21 | n | 24 | n | n | n | 31
CCOC(=O)c1c(NC(C)=O)sc2c(OCC(O)CN(CC)CC)c(Br)ccc12 (configuration not stated) | x | 79.6 | n | n | 104.0 | 117.0
COc1cc(C2=NOC(C(=O)NCc3ccc(F)cc3)C2)cc(OC)c1OC (configuration not stated) | n | n | n | n | x | x
CC1=CC(C)(C)n2c(O)c(N=N)c3c(C)c(C)cc1c32 | x | x | n | n | x | x
COc1cc2cc(C)nc(Cc3cccc4ccccc34)c2cc1OC | n | 27 | n | n | n | n
Clc1ccc2nc(N3CCNCC3)nc(-c3ccccc3)c2c1 | n | 26 | n | n | n | 20
Cn1c(=O)[nH]c(=O)c2c1nc1n2CC(COc2ccc3ccccc3c2)O1 (configuration not stated) | x | x | n | n | x | x
CCCn1c(SCc2nc(-c3cccs3)no2)nnc1-c1ccncc1 | n | n | n | n | x | x
C=C(Cl)COc1ccc2c(CCCC)cc(=O)oc2c1 | n | 21 | n | n | n | 24
COc1ccc(-c2ccc(-c3noc(-c4ccco4)n3)c(OC)n2)cc1 | n | 78 | n | n | n | n
COc1ccc(-c2cc(-c3n[nH]c(=S)n3-c3cccc4ccccc34)[nH]n2)cc1 | x | 55 | n | n | 85 | 101
Cc1ccc(CN(Cc2cc3cccc(C)c3[nH]c2=O)C(=S)NCCCN(C)C)cc1 | x | n | n | n | x | x
COc1ccc(C2Nc3ccccc3C(=O)N2c2ccccc2)cc1COc1ccccn1 (configuration not stated) | n | 22.0 | n | n | n | n
CC1CCC(C(C)C)C(OC(=O)C[n+]2cc(-c3ccc(Cl)cc3)n3c2CCCCC3)C1 (configuration not stated) | x | 80 | n | n | 45 | 39
CN(C)CCCOc1ccc(C(C)(C)c2ccccc2)cc1 | n | 23 | n | n | n | 23
O=[N+]([O-])c1ccc(C2CCCC/C2=N/OCc2ccc(F)cc2)c([N+](=O)[O-])c1 (configuration not stated) | n | n | n | n | x | x
CC(C)N=C1NN=C(c2cccs2)CS1 | x | n | n | n | x | x
O=C(NC(=S)NCc1ccccc1)c1ccc2c(c1)OCO2 | n | 21 | n | n | n | n
O=C(O)C(c1ccccc1)N1CCCC1 (configuration not stated) | n | n | n | n | x | x
O=C(CN1C(=O)COc2ccccc21)N(Cc1cccnc1)Cc1ccccc1F | n | n | n | n | x | x
SMILES | NPY Y2 blocker | NPY-Y1 antag | NPY2 pot ag | NPY-Y1 PAM-ag | NPY-Y1 ant conf | NPY-Y2 antag ct
CCOC(=O)c1c(C)n(-c2ccc(C)cc2)c2ccc(OCC(O)CNCC3CCCO3)cc12 (configuration not stated) | x | 59 | n | n | 62 | 72
Cc1ccc(C(=O)N2c3ccccc3N(Cc3ccccc3)C(=O)C2(C)C)cc1 | n | 30 | n | n | n | n
CCC(C)Sc1nc2c(c(=O)[nH]1)C(c1cccs1)C1=C(CCCC1=O)N2 (configuration not stated) | x | 22 | n | n | n | n
COc1ccccc1NC(=O)CN(Cc1ccco1)C(=O)c1cc2ccccc2o1 | x | n | n | n | x | x
O=C(CSc1nnc(Cc2ccccc2)n1Cc1ccco1)NC12CC3CC(CC(C3)C1)C2 | n | 22.6 | n | n | n | n
COc1ccc(OC)c(Nc2nc3nonc3nc2N2CCCC(C)C2)c1 (configuration not stated) | n | n | n | n | x | x

Compound activity as filed in PubChem.
